PMC3169429 (ACS chemical biology, 2010)

Assays:
[1] = target: T1, bacteriophage T4 clamp loader, gp44/62 (Enterobacteria phage T4, UniProt P04526); conditions: read-out: Ki (inhibition constant) against gp44/62; cited from earlier work
T1 sequence (P04526 1-319): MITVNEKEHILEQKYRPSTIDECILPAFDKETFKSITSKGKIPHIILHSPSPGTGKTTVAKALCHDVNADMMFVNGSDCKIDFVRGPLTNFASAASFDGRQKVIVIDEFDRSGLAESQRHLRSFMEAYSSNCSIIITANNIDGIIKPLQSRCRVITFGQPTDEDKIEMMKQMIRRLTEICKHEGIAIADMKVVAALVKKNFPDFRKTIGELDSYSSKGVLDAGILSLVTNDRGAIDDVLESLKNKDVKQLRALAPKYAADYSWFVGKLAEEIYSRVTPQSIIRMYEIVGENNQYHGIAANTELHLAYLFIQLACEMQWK
T1 sequence (P04527 1-187 partner): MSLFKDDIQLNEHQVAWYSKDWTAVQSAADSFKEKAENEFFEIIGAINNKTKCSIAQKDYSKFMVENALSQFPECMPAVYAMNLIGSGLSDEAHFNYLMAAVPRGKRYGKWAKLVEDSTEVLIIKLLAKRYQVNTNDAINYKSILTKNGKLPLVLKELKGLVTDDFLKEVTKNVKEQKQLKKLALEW

[2] = target: T2, gp44/62 opening of CPM-labeled gp45 (Enterobacteria phage T4, UniProt P04526); experiment: FRET quenching / stopped-flow fluorescence clamp opening assay; format: biochemical, bacteriophage T4; conditions: 1 mM nucleotide, CPM-labeled gp45 mixed with gp44/62
T2 sequence (P04526 1-319): T1 sequence (P04526 1-319)
T2 sequence (P04527 1-187 partner): T1 sequence (P04527 1-187 partner)

[3] = target: T1, bacteriophage T4 clamp loader, gp44/62; experiment: ATPase inhibition assay, wild-type gp44/62; format: biochemical; conditions: for Selectivity Factor: Ki (γ-complex) / Ki (gp44/62)
[4] = target: E. coli clamp loader, γ-complex (Escherichia coli, UniProt P06710); experiment: ATPase inhibition assay, γ-complex; format: biochemical
R175K mutant of gp44/62 = R175K mutant of gp44/62 (Enterobacteria phage T4, UniProt P04526, R175K); experiment: ATPase inhibition assay, gp44/62 R175K mutant; format: biochemical, bacteriophage T4
R175L mutant of gp44/62 = R175L mutant of gp44/62 (Enterobacteria phage T4, UniProt P04526, R175L); experiment: ATPase inhibition assay, gp44/62 R175L mutant; format: biochemical, bacteriophage T4
T4 bacteriophage [5] = experiment: Plaque forming assay in JA300 E. coli; format: cell-based, T4 bacteriophage in E. coli JA300
JA300 E. coli cells = experiment: Toxicity screen against E. coli; format: cell-based, Escherichia coli; conditions: in suspension or plated on LB/agar for extended periods
T4 bacteriophage [6] = experiment: Plaque forming assay in deoxythymidine kinase deficient E. coli KY895; format: cell-based, T4 bacteriophage in E. coli KY895 (tdk-1); conditions: 100 µg/ml
Procedure, shortened: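 The plaque assay used the deoxythymidine kinase knockout E. coli strain KY895 in place of JA300. An overnight culture was diluted 1:150 in LB and pre-incubated with the nucleoside for 60 min at 37°C. Cells were infected with ~300 pfu T4 and plated over LB/agar for 24 h at 37°C. Plaques were counted manually; ANOVA and t-test were applied.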

[7] = target: T3, bacteriophage T4 replicase (Enterobacteria phage T4, UniProt P04526); experiment: Replicase formation; format: biochemical; conditions: 100 µM inhibitor
T3 sequence (P04526 1-319): T1 sequence (P04526 1-319)
T3 sequence (P04527 1-187 partner): T1 sequence (P04527 1-187 partner)

T4 DNA polymerase = experiment: DNA polymerase activity in the strand displacement assay; format: biochemical, bacteriophage T4; conditions: absence or presence of 100 µM d5-NITP
gp44/62 = target: T4, gp44/62 (Enterobacteria phage T4, UniProt P04526); experiment: Hydrolysis of nucleotide substrates by gp44/62; format: biochemical, bacteriophage T4; conditions: nucleotide substrates at 500 µM
T4 sequence (P04526 1-319): T1 sequence (P04526 1-319)
T4 sequence (P04527 1-187 partner): T1 sequence (P04527 1-187 partner)
Procedure, shortened: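 Wild-type T4 gp44/62 purified from an overproducing strain. Each ribo- or deoxy-nucleotide was supplied as substrate. Hydrolysis was read as Pi release by malachite green.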

Chain of R175L mutant of gp44/62 (P04526 whole entry R175L, one chain of several): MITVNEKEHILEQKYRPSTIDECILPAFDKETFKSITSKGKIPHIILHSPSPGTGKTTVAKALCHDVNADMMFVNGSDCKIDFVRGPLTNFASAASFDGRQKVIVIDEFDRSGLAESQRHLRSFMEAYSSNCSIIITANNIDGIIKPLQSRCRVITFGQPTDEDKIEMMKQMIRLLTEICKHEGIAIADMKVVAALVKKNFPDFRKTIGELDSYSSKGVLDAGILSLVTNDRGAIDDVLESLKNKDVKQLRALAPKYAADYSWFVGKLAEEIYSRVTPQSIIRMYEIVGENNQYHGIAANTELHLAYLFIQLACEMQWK
Chain of R175K mutant of gp44/62 (P04526 whole entry R175K, one chain of several): as the sequence (P04526 whole entry R175L, one chain of several) above, with L175K counted along it

Nc1ncnc2c1ncn2C1OC(COP(=O)(O)OP(=O)(O)NP(=O)(O)O)C(O)C1O (stereo not drawn) [AMP-PNP, 5'-adenylyl-beta, gamma-imidodiphosphate]
Ki [1]: 1200 µM

Nc1ncnc2c1ncn2[C@@H]1O[C@H](COP(=O)(O)OP(=O)(O)OP(=O)(O)O)[C@@H](O)[C@H]1O [ATP, reference compound]
Amplitude of change in fluorescence (clamp opening) [2]: 0.2199 ± 0.0004 units

Nc1ncnc2c1ncn2[C@@H]1O[C@H](CO[P@](=O)(O)O[P@](=O)(O)O[P@@](=O)(O)S)[C@@H](O)[C@H]1O [ATPγS, reference compound]
Selectivity Factor [3]: 0.44
Ki [4]: 13 ± 4.5 µM
Ki (R175K mutant of gp44/62): 14 ± 3.5 µM
Ki (R175L mutant of gp44/62): 33.2 ± 8 µM

O=C(N[C@H](CO)[C@H](O)c1ccc([N+](=O)[O-])cc1)C(Cl)Cl [chloramphenicol, reference compound]
Decrease in phage infectivity (T4 bacteriophage [5]; bacteriostatic agent control): does not cause an appreciable decrease

O=[N+]([O-])c1cccc2c1ccn2[C@H]1C[C@H](O)[C@@H](COP(=O)(O)OP(=O)(O)OP(=O)(O)O)O1 [d4-NITP, 4-nitro-indolyl-2’-deoxyriboside triphosphate]
Selectivity Factor [3]: 0.32
Fold higher Ki than d5-NITP ([3]; wild type gp44/62): ~ 6 fold

Nc1ccc2c(ccn2[C@H]2C[C@H](O)[C@@H](COP(=O)(O)OP(=O)(O)OP(=O)(O)O)O2)c1 [d5-AITP, 5-amino-indolyl-2’-deoxyriboside triphosphate]
Selectivity Factor [3]: < 0.23

O=P(O)(O)OP(=O)(O)OP(=O)(O)OC[C@H]1O[C@@H](n2ccc3cc(C4=CCCCC4)ccc32)C[C@@H]1O [d5-CEITP, 5-cyclohexene-indolyl-2’-deoxyriboside triphosphate]
Selectivity Factor [3]: 1.18

O=P(O)(O)OP(=O)(O)OP(=O)(O)OC[C@H]1O[C@@H](n2ccc3cc(C4CCCCC4)ccc32)C[C@@H]1O [d5-CHITP, 5-cyclohexyl-indolyl-2’-deoxyriboside triphosphate]
Selectivity Factor [3]: 0.51

CCc1ccc2c(ccn2[C@H]2C[C@H](O)[C@@H](COP(=O)(O)OP(=O)(O)OP(=O)(O)O)O2)c1 [d5-EtITP, 5-ethyl-indolyl-2’-deoxyriboside triphosphate]
Selectivity Factor [3]: 0.11
Fold lower Ki in R175L mutant compared to wild type enzyme (R175L mutant of gp44/62): ~ 10 fold

C=Cc1ccc2c(ccn2[C@H]2C[C@H](O)[C@@H](CO)O2)c1 [d5-Ey, 5-ethylene-indolyl-2'-deoxyribose]
Inhibition of plaque formation (T4 bacteriophage [5]; 150 µg/mL): 15%

C=Cc1ccc2c(ccn2[C@H]2C[C@H](O)[C@@H](COP(=O)(O)OP(=O)(O)OP(=O)(O)O)O2)c1 [d5-EyITP, 5-ethylene-indolyl-2’-deoxyriboside triphosphate]
Selectivity Factor [3]: < 0.15
Fold lower Ki in R175L mutant compared to wild type enzyme (R175L mutant of gp44/62): ~ 10 fold

OC[C@H]1O[C@@H](n2ccc3cc(F)ccc32)C[C@@H]1O [d5-FI, 5-fluoro-indolyl-2’-deoxyriboside]
Inhibition of plaque formation (T4 bacteriophage [5]; 100 µg/mL): do not inhibit plaque formation

O=P(O)(O)OP(=O)(O)OP(=O)(O)OC[C@H]1O[C@@H](n2ccc3cc(F)ccc32)C[C@@H]1O [d5-FITP, 5-fluoro-indolyl-2’-deoxyriboside triphosphate]
Selectivity Factor [3]: < 0.17

O=[N+]([O-])c1ccc2c(ccn2[C@H]2C[C@H](O)[C@@H](CO)O2)c1 [d5-NI, 5-nitro-indolyl-2’-deoxyriboside]
Inhibition of gp44/62 ([3]; at concentrations greater than 200 µM): does not inhibit
Fold less protection at 25 µg/mL than at 50 µg/mL (T4 bacteriophage [5]; 25 µg/mL versus 50 µg/mL): ~ 2.5 fold
Fewer plaques compared to untreated E. coli (T4 bacteriophage [5]; E. coli preincubated with 100 µg/mL): ~ 40%
Bactericidal or bacteriostatic effect on E. coli (JA300 E. coli cells): does not produce a significant bactericidal or bacteriostatic effect
Effect on plaque formation in tdk-1 strain KY895 compared to wild-type JA300 (T4 bacteriophage [6]): significantly reduced

O=[N+]([O-])c1ccc2c(ccn2[C@H]2C[C@H](O)[C@@H](COP(=O)(O)OP(=O)(O)OP(=O)(O)O)O2)c1 [d5-NITP, 5-nitro-indolyl-2’-deoxyriboside triphosphate]
Formation of the replicase complex [7]: inhibits formation of the replicase complex
Effect on polymerase activity (products generated by polymerase alone) (T4 DNA polymerase): identical amounts of products are generated
Amplitude of change in fluorescence (clamp opening) [2]: 0.044 ± 0.002 units

O=P(O)(O)OP(=O)(O)OP(=O)(O)OC[C@H]1O[C@@H](n2ccc3cc(-c4ccccc4)ccc32)C[C@@H]1O [d5-PhITP, 5-phenyl-indolyl-2’-deoxyriboside triphosphate]
Selectivity Factor [3]: 0.18

O=[N+]([O-])c1ccc2ccn([C@H]3C[C@H](O)[C@@H](COP(=O)(O)OP(=O)(O)OP(=O)(O)O)O3)c2c1 [d6-NITP, 6-nitro-indolyl-2’-deoxyriboside triphosphate]
Selectivity Factor [3]: 1.59

Nc1ncnc2c1ncn2[C@H]1C[C@H](O)[C@@H](COP(=O)(O)OP(=O)(O)OP(=O)(O)O)O1 [dATP, reference compound]
Hydrolysis by gp44/62 (gp44/62): hydrolyzes dATP just as efficiently as ATP

O=P(O)(O)OP(=O)(O)OP(=O)(O)OCC1OC(n2ccc3ccccc32)CC1O (stereo not drawn) [dITP, indolyl-2’-deoxyriboside triphosphate]
Selectivity Factor [3]: < 0.30

O=[N+]([O-])c1ccc2c(ccn2[C@@H]2O[C@H](COP(=O)(O)OP(=O)(O)OP(=O)(O)O)[C@@H](O)[C@H]2O)c1 [r5-NITP, 5-nitro-indolyl-2’-ribose triphosphate]
Hill coefficient ([3]; dose-dependent inhibition of gp44/62 ATPase activity): ~ 1
Hydrolysis by gp44/62 (gp44/62): incapable of hydrolyzing r5-NITP
